Results as given in ChEMBL document CHEMBL1944532, “Synthesis and evaluation of anticancer activity of some novel 6-aryl-2-(p-sulfamylphenyl)-pyridazin-3(2H)-ones” (Eur J Med Chem, 2012).
The source made the active and inactive calls. The rule behind the calls is not given here.

Experiments:
[1] = system: SW-620; assay: Antitumor activity against human SW620 cells implanted in mouse dosed qd for 4 days by formazan dye-based hollow fiber assay; type: functional, organism-based
Summary of the method: (§1)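 Cells grown inside polyvinylidene fluoride hollow fibers; each line implanted into both intraperitoneal and subcutaneous compartments in mice. Compound given ip at two doses on a QD x 4 schedule. Fibers then recovered and viable cell mass measured by formazan dye conversion. Scored 2 per dose giving ≥50% reduction in viable cell mass (%T/C 50).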

[2] = system: UO-31; assay: Cytotoxicity against human UO31 cells after 48 hrs by SRB assay; type: functional; settings: UO-31, 48 h
Summary of the method: (§2)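 NCI 60-cell-line five-dose screen. Cells were grown in 1640 medium with 5% fetal calf serum and 2 mM L-glutamine, with inoculum density set by cell line, and pre-incubated 24 h. Compound in DMSO was added at 10^-4 to 10^-8 M (10-fold steps) with 48 h continuous exposure. Growth was read by SRB protein assay, and GI50, TGI and LC50 were derived from dose-response.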

[3] = system: SR; assay: Cytotoxicity against human SR cells after 48 hrs by SRB assay; type: functional; summary of the method: as §2
[4] = system: HOP-92; assay: Cytotoxicity against human HOP92 cells assessed as cell growth at 10 uM after 48 hrs by SRB assay; type: functional; settings: HOP-92, 48 h, read-out: Activity
Summary of the method: (§3)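 NCI primary single-dose screen at 10^-5 M against the ~60 human tumour cell line panel. Cells grown in RPMI-1640 with 5% fetal calf serum and 2 mM L-glutamine and pre-incubated 24 h before compound addition. Compound added from DMSO solution with 48 h exposure. Growth read by sulforhodamine B protein staining.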

[5] = system: T47D; assay: Cytotoxicity against human T47D cells assessed as cell growth at 10 uM after 48 hrs by SRB assay; type: functional; settings: read-out: Activity
Summary of the method: (§4)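 NCI primary one-dose screen at 10^-5 M against the full panel of about 60 human tumour cell lines, run to the NCI Drug Evaluation Branch protocol.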

[6] = Toxicity in ip dosed athymic nude mouse assessed as body weight loss after 2 weeks; type: organism-based; settings: in vivo
Summary of the method: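 Maximum tolerated dose determination in athymic nude mice. Single ip injection of 400, 200 or 100 mg/kg, one mouse per dose. Compound solubilized in DMSO. Feed and water ad libitum. Mice observed 2 weeks for body weight loss, lethality and other toxicity signs; sacrificed if weight loss exceeds 20%.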

[7] = system: UACC-257; assay: Cytotoxicity against human UACC257 cells assessed as cell growth at 10 uM after 48 hrs by SRB assay; type: functional; settings: UACC-257, 48 h, read-out: Activity; summary of the method: as §4
[8] = system: NCI-H322M; assay: Cytotoxicity against human NCI-H322M cells assessed as cell growth at 10 uM after 48 hrs by SRB assay; type: functional; settings: read-out: Activity
Summary of the method: (§5)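 NCI primary single-dose screen at 10^-5 M against the full panel of about 60 human tumor cell lines. Cells were in RPMI-1640 with 5% fetal calf serum and 2 mM L-glutamine and preincubated 24 h. Compound was given in DMSO with 48 h exposure. Growth was estimated by sulforhodamine B protein assay.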

[9] = system: SK-OV-3; assay: Cytotoxicity against human SKOV3 cells after 48 hrs by SRB assay; type: functional; settings: SK-OV-3, 48 h; summary of the method: as §2
[10] = system: NCI-H322M; assay: Cytotoxicity against human NCI-H322M cells after 48 hrs by SRB assay; type: functional
Summary of the method: (§6)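 NCI five-dose screen on the ~60-line human tumor panel. Cells grown in RPMI-1640 with 5% fetal calf serum and 2 mM L-glutamine, seeded at line-dependent density and preincubated 24 h. Compound added from DMSO at 10-fold dilutions from 10^-4 to 10^-8 M, continuous exposure 48 h. Growth read by sulforhodamine B protein stain. GI50, TGI and LC50 derived per line.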

[11] = system: TK-10; assay: Cytotoxicity against human TK10 cells after 48 hrs by SRB assay; type: functional; settings: TK-10, 48 h; summary of the method: as §2
[12] = system: MDA-MB-468; assay: Cytotoxicity against human MDA-MB-468 cells assessed as cell growth at 10 uM after 48 hrs by SRB assay; type: functional; settings: MDA-MB-468, 48 h, read-out: Activity; summary of the method: as §5
[13] = system: M14; assay: Cytotoxicity against human M14 cells assessed as cell growth at 10 uM after 48 hrs by SRB assay; type: functional; settings: M14, 48 h, read-out: Activity; summary of the method: as §5
[14] = system: OVCAR-3; assay: Antitumor activity against human OVCAR3 cells implanted in mouse dosed qd for 4 days by formazan dye-based hollow fiber assay; type: functional, organism-based; summary of the method: as §1
[15] = system: CCRF-CEM; assay: Cytotoxicity against human CCRF-CEM cells after 48 hrs by SRB assay; type: functional
Summary of the method: (§7)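 NCI ~60-line panel in RPMI-1640 with 5% fetal calf serum and 2 mM L-glutamine, pre-incubated 24 h. Compound in DMSO tested at five 10-fold concentrations (10^-4 to 10^-8 M) with 48 h continuous exposure. Growth measured by sulforhodamine B protein assay. GI50 (50% net growth inhibition), TGI (total inhibition) and LC50 (50% net cell death) derived from dose-response.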

[16] = system: OVCAR-4; assay: Cytotoxicity against human OVCAR4 cells assessed as cell growth at 10 uM after 48 hrs by SRB assay; type: functional; settings: OVCAR-4, 48 h, read-out: Activity; summary of the method: as §5
[17] = system: IGROV-1; assay: Cytotoxicity against human IGROV1 cells assessed as cell growth at 10 uM after 48 hrs by SRB assay; type: functional; settings: IGROV-1, 48 h, read-out: Activity; summary of the method: as §3
[18] = system: NCI-H23; assay: Antitumor activity against human NCI-H23 cells implanted in mouse dosed qd for 4 days by formazan dye-based hollow fiber assay; type: functional, organism-based; summary of the method: as §1
[19] = system: SF-295; assay: Cytotoxicity against human SF295 cells assessed as cell growth at 10 uM after 48 hrs by SRB assay; type: functional; settings: SF-295, 48 h, read-out: Activity; summary of the method: as §5
[20] = system: OVCAR-8; assay: Cytotoxicity against human OVCAR8 cells after 48 hrs by SRB assay; type: functional; settings: OVCAR-8, 48 h; summary of the method: as §6
[21] = system: DU-145; assay: Cytotoxicity against human DU145 cells assessed as cell growth at 10 uM after 48 hrs by SRB assay; type: functional; settings: DU-145, 48 h, read-out: Activity; summary of the method: as §3
[22] = system: SNB-19; assay: Cytotoxicity against human SNB19 cells assessed as cell growth at 10 uM after 48 hrs by SRB assay; type: functional; settings: SNB-19, 48 h, read-out: Activity; summary of the method: as §4
[23] = system: HCT-116; assay: Cytotoxicity against human HCT116 cells after 48 hrs by SRB assay; type: functional; settings: HCT-116, 48 h; summary of the method: as §7
[24] = system: SK-MEL-28; assay: Cytotoxicity against human SK-MEL-28 cells after 48 hrs by SRB assay; type: functional; settings: SK-MEL-28, 48 h; summary of the method: as §2

In the case of `CCc1ccc(-c2ccc(=O)n(-c3ccc(S(N)(=O)=O)cc3)n2)cc1`, the Activity [1] is reported as “inactive”, the LC50 [2] is reported as > 100 µM and the GI50 ([2]; read-out: GI50) is reported as > 100 µM. For the same molecule, the GI50 ([2]; read-out: pGI50 (converted)) was > 100 µM, the TGI ([2]; read-out: pTGI) was > 100 µM and the LC50 [3] was > 100 µM. For the same molecule, the GI50 ([3]; read-out: GI50) was 0.0887 µM, the GI50 ([3]; read-out: pGI50 (converted)) was 0.0891 µM and the TGI ([3]; read-out: pTGI (converted)) was 0.49 µM. The growth at 10 µM [4] was 65.8%, the growth at 10 µM [5] was 33.4% and the MTD at 336 h [6] was 400 mg/kg. The growth at 10 µM [7] was 22.3%, the growth at 10 µM [8] was 115% and the LC50 [9] was > 100 µM. The GI50 ([9]; read-out: GI50) was 4.02 µM, the GI50 ([9]; read-out: pGI50 (converted)) was 3.98 µM and the TGI ([9]; read-out: pTGI) was > 100 µM. The LC50 [10] was > 100 µM, the GI50 ([10]; read-out: GI50) was 14.3 µM and the GI50 ([10]; read-out: pGI50 (converted)) was 14.1 µM. It also gave a TGI ([10]; read-out: pTGI (converted)) of 100 µM, an LC50 [11] of 77.6 µM and a GI50 ([11]; read-out: GI50) of 10.8 µM. For the same molecule, the GI50 ([11]; read-out: pGI50 (converted)) was 11 µM, the TGI ([11]; read-out: pTGI (converted)) was 28.8 µM and the growth at 10 µM [12] was 7.89%. For the same molecule, the growth at 10 µM [13] was 17.7%, the Activity [14] was “inactive” and the LC50 [15] was > 100 µM. The GI50 ([15]; read-out: GI50) was 0.786 µM, the GI50 ([15]; read-out: pGI50 (converted)) was 0.794 µM and the TGI ([15]; read-out: pTGI) was > 100 µM. The growth at 10 µM [16] was 74.5%, the growth at 10 µM [17] was -5.72% and the Activity [18] was “inactive”. The growth at 10 µM [19] was 18.4%, the LC50 [20] was > 100 µM and the GI50 ([20]; read-out: GI50) was 11 µM. For the same molecule, the GI50 ([20]; read-out: pGI50 (converted)) was 11 µM, the TGI ([20]; read-out: pTGI) was > 100 µM and the growth at 10 µM [21] was 59.6%. For the same molecule, the growth at 10 µM [22] was 57.6%, the LC50 (concentration causing 50% net cell death) [23] was > 100 µM and the GI50 ([23]; read-out: GI50) was 0.535 µM. For the same molecule, the GI50 ([23]; read-out: pGI50 (converted)) was 0.537 µM, the TGI ([23]; read-out: pTGI (converted)) was 19.1 µM and the LC50 [24] was > 100 µM. The GI50 ([24]; read-out: GI50) was 1.37 µM, the GI50 ([24]; read-out: pGI50 (converted)) was 1.38 µM and the TGI ([24]; read-out: pTGI) was > 100 µM.
